According to ChEMBL document CHEMBL1122500, “Potential radiosensitizing agents. 6. 2-Nitroimidazole nucleosides: arabinofuranosyl and hexopyranosyl analogues” (J Med Chem, 1983):

Columns and labels:
[1] = In vitro radiosensitizing activity against Chinese Hamster cells at a conc of 1.0 mM measured as sensitizer enhancement ratio; assay type: functional, Cricetulus griseus
In short: (§1)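 V-79 Chinese hamster asynchronous monolayers from exponential cultures, plated in sealed containers and made hypoxic by flushing with 95% N2/5% CO2 for 1 h at 37 °C with compound present; total drug exposure 2 h. Cobalt-60 irradiation at ~230 rad/min, 400–2700 rad. Colonies counted after 6 days at 37 °C. SER = D0 hypoxic control / D0 hypoxic drug-treated; averaged over at least two experiment sets.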

[2] = Partition coefficient value between phosphate buffer (0.1 M, pH 7.4) and octanol at room temperature; assay type: physicochemical; details: octanol/water
In short: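 Shake-flask method: compound dissolved in 0.1 M phosphate buffer pH 7.4, stirred 1 h at room temperature with an equal volume of octanol. Aqueous-phase nucleoside concentration measured spectrophotometrically.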

[3] = In vitro radiosensitizing activity against Chinese Hamster cells at a conc of 0.5 mM measured as sensitizer enhancement ratio; assay type: functional, Cricetulus griseus; in short: as §1
[4] = In vitro radiosensitizing activity against Chinese Hamster cells at a conc of 0.05 mM measured as sensitizer enhancement ratio; assay type: functional, Cricetulus griseus; in short: as §1
[5] = In vitro radiosensitizing activity against Chinese Hamster cells at a conc of 0.1 mM measured as sensitizer enhancement ratio
[6] = In vitro radiosensitizing activity against Chinese Hamster cells at a conc of 1 mM measured as sensitizer enhancement ratio; assay type: functional, Cricetulus griseus; in short: as §1

PC [2]	SMILES	SER [3]	further results
0.07	O=[N+]([O-])c1nccn1[C@@H]1O[C@H](CO)[C@@H](O)[C@@H]1O		SER [1]: 1.8
0.22	O=[N+]([O-])c1nccn1[C@H]1C=C[C@H](O)[C@@H](CO)O1		SER [1]: 2
0.22	O=[N+]([O-])c1nccn1[C@@H]1C=C[C@H](O)[C@@H](CO)O1	2	
0.24	O=[N+]([O-])c1nccn1[C@H]1C=COC(CO)C1O (some centres not stated)		SER [1]: 1.7
0.11	O=[N+]([O-])c1nccn1[C@H]1O[C@H](CO)[C@@H](O)[C@@H]1O		SER [6]: 1.6
0.43	COCC(O)Cn1ccnc1[N+](=O)[O-] (configuration not stated) [MISONIDAZOLE]		SER [6]: 1.9

The remaining lines, values behind:

SMILES	PC [2]	SER [3]	further results
CC(=O)OC[C@H]1O[C@H](n2ccnc2[N+](=O)[O-])C=C[C@@H]1OC(C)=O		1.9	
O=C(OC[C@H]1O[C@H](n2ccnc2[N+](=O)[O-])[C@H](OC(=O)c2ccccc2)[C@@H]1OC(=O)c1ccccc1)c1ccccc1			SER [4]: 1
CC(=O)OC[C@H]1O[C@@H](n2ccnc2[N+](=O)[O-])C=C[C@@H]1OC(C)=O		1.6	
O=C(OC[C@H]1O[C@@H](n2ccnc2[N+](=O)[O-])[C@H](OC(=O)c2ccccc2)[C@@H]1OC(=O)c1ccccc1)c1ccccc1			SER [5]: 1.1
CC(=O)OCC1OC=CC(n2ccnc2[N+](=O)[O-])C1OC(C)=O (configuration not stated)		1.8	
